According to PubChem BioAssay:
Activity calls are given as the source filed them.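 The calls were made as follows, unless noted: active = viability at or below 30% in both replicate assays; inconclusive = viability at or below 30% in just one of the two assays; inactive = the rest.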

Columns and labels:
[1] = HUVEC growth inhibition – cell-based, human, primary screen (AID 575); conditions: HUVEC proliferation, CellTiter-Glo luminescence, 72 h; at 10 µM; stronger effect = lower value;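 also: 100% = median of untreated cell wells with 0.1% DMSO on each plate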
Method in brief: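 Assay system: Primary human umbilical vein endothelial cells | Quantity: 1250 cells per well | Medium: Supplemented EBM, 2% fetal bovine serum | Detection: CellTiter-Glo luminescence measuring cellular ATP | Read-out: % viability vs DMSO wells | Plate: Collagen-coated 384-well format | Times: 72 h exposure, 37 °C, 5% CO2, 30 min RT equilibration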

[2] = H69AR cell proliferation blockers – human, duplicate replicates, primary screen (AID 580;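 active = viability at or under a set limit in both replicates, limit being median viability minus 3 SD, cut at about 48% in these data, passing the limit was not always enough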;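 also: 100% = mean luminescence of untreated wells and 0% = no signal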); conditions: H69AR lung tumor cells viability, ATP luminescence, 72 h; at 10 µM; stronger effect = lower value
[3] = MRP1 drug-resistance reversers in H69AR cells – cell-based, doxorubicin co-treatment, pilot screen (AID 601;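 active = viability loss from added drug above about 55%, and viability with drug at most 40%, in both replicates, limit read from the data, passing the limit was not always enough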); conditions: CellTiter-Glo, 72 h, at 10 µM; for differential viability (reversal): stronger effect = higher value
[4] = yeast transport mutant growth inhibition pilot in 384-well plates, post-Golgi transport modulator project (AID 636; in the data active = inhibition above about 31%); conditions: absorbance 615 nm, about 18 h, stronger effect = higher value
[5] = growth suppression of yeast trafficking mutant, preliminary HTS, modulators of trafficking downstream of Golgi apparatus project, 1536-format plate, OD 615 nm (AID 637; in the data active = inhibition above about 30%); conditions: yeast transport mutant growth, absorbance 615 nm, 18 h; stronger effect = higher value
[6] = H69AR cells + 2 uM doxorubicin, measured here: viability with 2 uM doxorubicin, stronger effect = lower value
[7] = H69AR cells, compound alone cytotoxicity

Row | Compound | viability [1] | viability [2] | differential viability (reversal) ([3]; H69AR cells + 2 uM doxorubicin) | viability [3, 6] [%] | viability [3, 7] [%] | inhibition [4] | inhibition [5]
1 | CCCC(=O)Nc1ccccc1-c1nnn(CC(=O)Nc2ccc(OC)cc2)n1 | 73.8% (inactive) | 83.1% (inactive) | -14.1% (inactive) | 97.2 | 83.1 | -3.33% (inactive) | 5.4% (inactive)
2 | COC(=O)c1cc(Br)ccc1-c1ccc(/C=N/n2nnnc2N)o1 | 58.1% (inactive) | 80.6% (inactive) | 14% (inactive) | 66.7 | 80.6 | -2.47% (inactive) | 6.51% (inactive)
3 | CCN1CCN(Cc2ccccc2NC(=O)Nc2ccc(C)cc2)CC1 | 89.7% (inactive) | 98% (inactive) | 11.2% (inactive) | 86.8 | 98 | -5.92% (inactive) | -0.16% (inactive)
4 | Cc1ccc2nsnc2c1S(=O)(=O)N1CCN(Cc2ccc3c(c2)OCO3)CC1 | 91% (inactive) | 91% (inactive) | 1.65% (inactive) | 89.3 | 91 | -3.03% (inactive) | 2.86% (inactive)
5 | Cc1ccnc(NC(=O)Nc2ccc(F)cc2)c1 | 99.9% (inactive) | 104% (inactive) | 12.9% (inactive) | 91.2 | 104 | -2.08% (inactive) | -8.41% (inactive)
6 | CC(C)Cn1cc(C(=O)NCC2CCCO2)c2c3ccccc3n(C)c2c1=O (centres undefined) | 104% (inactive) | 89.5% (inactive) | 1.72% (inactive) | 87.8 | 89.5 | -2.08% (inactive) | 1.59% (inactive)
7 | Cc1nn(Cc2ccccc2Cl)c(C)c1NC(=O)C1C2CCC(O2)C1C(=O)O (centres undefined) | 93.8% (inactive) | 90.9% (inactive) | 3.11% (inactive) | 87.8 | 90.9 | -1.97% (inactive) | -7.14% (inactive)
8 | CC(=O)Nc1ccc(NC(=O)c2ccccc2N(C)S(C)(=O)=O)cc1 | 101% (inactive) | 94.9% (inactive) | 3.22% (inactive) | 91.7 | 94.9 | -6.71% (inactive) | -0.79% (inactive)
9 | CCc1ccc2[nH]c(=O)c(C(c3nnnn3CC3CCCO3)N3CCCc4ccccc43)cc2c1 (centres undefined) | 88.5% (inactive) | 91.8% (inactive) | -6.4% (inactive) | 98.2 | 91.8 | -7.2% (inactive) | -1.9% (inactive)
10 | COc1cc(NC(=O)Nc2cccc(Cl)c2)c(OC)cc1NC(=O)CN1CCCCC1 | 20.3% (active) | 3.06% (active) | -9.94% (inactive) | 13 | 3.06 | -6.27% (inactive) | -0.95% (inactive)
11 | O=C(Cc1nn[nH]n1)NCCC1=CCCCC1 | 82.8% (inactive) | 95.7% (inactive) | 4.6% (inactive) | 91.1 | 95.7 | -1.04% (inactive) | -4.76% (inactive)
12 | CC1CCN(CCC(=O)Nc2ccc(Br)cc2)CC1 | 88.6% (inactive) | 89.2% (inactive) | 8.88% (inactive) | 80.4 | 89.2 | -4.47% (inactive) | 0.32% (inactive)
13 | O=C(Nc1nc(-c2ccc(S(=O)(=O)N3CCCC3)cc2)cs1)C1COc2ccccc2O1 (centres undefined) | 79.1% (inactive) | 90.3% (inactive) | -1.52% (inactive) | 91.8 | 90.3 | -3.73% (inactive) | -6.83% (inactive)
14 | CN(CC(=O)Nc1ccncc1)S(=O)(=O)c1ccccc1 | 110% (inactive) | 95.8% (inactive) | 11.9% (inactive) | 83.9 | 95.8 | -7.63% (inactive) | -0.63% (inactive)
15 | CCOC(=O)c1nn(-c2sc(C(=O)OC)c(C)c2C(=O)OC)cc1O | 105% (inactive) | 85.1% (inactive) | 3.34% (inactive) | 81.7 | 85.1 | -1.82% (inactive) | 3.33% (inactive)
16 | CCOCCCNC(=O)C1CCCN(S(=O)(=O)CC)C1 (centres undefined) | 115% (inactive) | 94.5% (inactive) | -3.11% (inactive) | 97.6 | 94.5 | -6.53% (inactive) | 2.06% (inactive)
17 | COc1ccc(Cc2nc3ccc(S(N)(=O)=O)cc3[nH]2)cc1OC | 106% (inactive) | 99.9% (inactive) | 14.6% (inactive) | 85.4 | 99.9 | -2.86% (inactive) | 0.63% (inactive)
18 | N#Cc1c(SCC(=O)N2CCOCC2)nsc1SCC(=O)N1CCOCC1 | 97.7% (inactive) | 97.2% (inactive) | 11.5% (inactive) | 85.7 | 97.2 | -1.3% (inactive) | -3.02% (inactive)
19 | Nc1nc(C(=O)N2CCOCC2)nn1S(=O)(=O)c1ccc(Cl)cc1 | 99.1% (inactive) | 95.2% (inactive) | -1.83% (inactive) | 97 | 95.2 | -1.3% (inactive) | -0.95% (inactive)
20 | O=C(Nc1ccccc1C(=O)N1CCOCC1)c1ccncc1 | 96.4% (inactive) | 101% (inactive) | 7.54% (inactive) | 93.6 | 101 | -1.43% (inactive) | -2.22% (inactive)
21 | O=c1c2ccccc2c(C=Nc2ccc(Cl)cn2)c(O)n1-c1cc(Cl)ccc1N1CCOCC1 | 91.7% (inactive) | 89.1% (inactive) | 7.31% (inactive) | 81.8 | 89.1 | -0.65% (inactive) | -3.49% (inactive)

Row | Compound | viability [1] | viability [2] | differential viability (reversal) ([3]; H69AR cells + 2 uM doxorubicin) | viability [3, 6] [%] | viability [3, 7] [%] | inhibition [4] | inhibition [5]
22 | CCOC(=O)C1CCN(S(=O)(=O)c2cccc(-c3csc(C)n3)c2)CC1 | 101% (inactive) | 90.4% (inactive) | 5.91% (inactive) | 84.5 | 90.4 | -5.2% (inactive) | 3.81% (inactive)
23 | CC1(C)NC(=O)N(CN2C(=O)NC(C)(C)C2=O)C1=O | 99.6% (inactive) | 102% (inactive) | 11.1% (inactive) | 90.8 | 102 | -3.33% (inactive) | -1.11% (inactive)
24 | Cc1ccc(S(=O)(=O)N2CCCC2)cc1S(=O)(=O)N1CCCC1 | 90.9% (inactive) | 98.6% (inactive) | 5.92% (inactive) | 92.7 | 98.6 | -3.25% (inactive) | 2.54% (inactive)
25 | CN(c1cccc(NC(=O)COc2ccccc2)c1)S(C)(=O)=O | 108% (inactive) | 96% (inactive) | -3.07% (inactive) | 99 | 96 | 4.47% (inactive) | 0.32% (inactive)
26 | O=C(O)Cn1nc2ccccc2n1 | 108% (inactive) | 93.9% (inactive) | 3.65% (inactive) | 90.3 | 93.9 | -4% (inactive) | 8.73% (inactive)
27 | Nc1nc(-c2ccccc2)cc(C(F)(F)F)n1 | 95.4% (inactive) | 103% (inactive) | 8.53% (inactive) | 94.1 | 103 | -3.51% (inactive) | 1.27% (inactive)
28 | COc1cccc(-c2nc(-c3ccc(NC(=O)Cc4ccccc4OC)cc3)no2)c1 | 85.3% (inactive) | 90.6% (inactive) | 12.8% (inactive) | 77.8 | 90.6 | 9.09% (inactive) | -0.95% (inactive)
29 | COc1nc(OC)nc(N2CCC(NC(=O)C(Cc3ccc(C(C)C)cc3)NC(C)=O)CC2)n1 (centres undefined) | 110% (inactive) | 64.4% (inactive) | -3.67% (inactive) | 68 | 64.4 | -7.5% (inactive) | 1.59% (inactive)
30 | COc1nc2ccc(C)cc2cc1-c1noc(-c2cccnc2)n1 | 103% (inactive) | 104% (inactive) | 11.8% (inactive) | 91.9 | 104 | -2.37% (inactive) | -2.54% (inactive)
31 | C=CCn1c(=S)[nH]c2nc3c(cc2c1=O)COC(C)(C)C3 | 90% (inactive) | 77.8% (inactive) | 5.84% (inactive) | 72 | 77.8 | -5.06% (inactive) | 2.86% (inactive)
32 | Cc1cc(C)n(S(=O)(=O)c2cc(C(=O)O)c(Cl)cc2Cl)n1 | 102% (inactive) | 82.6% (inactive) | -10.2% (inactive) | 92.8 | 82.6 | -3.47% (inactive) | 4.29% (inactive)
33 | Cc1ccc(NC(=O)c2ccccc2F)nc1 | 68.1% (inactive) | 90.9% (inactive) | -6.37% (inactive) | 97.2 | 90.9 | -4.93% (inactive) | 1.11% (inactive)
34 | O=C(Nc1ccccc1C(=O)N1CCOCC1)C1COc2ccccc2O1 (centres undefined) | 100% (inactive) | 103% (inactive) | 6.71% (inactive) | 96.6 | 103 | -0.53% (inactive) | 0% (inactive)
35 | O=C(NCCN1CCCCC1)c1ccc(=O)oc1 | 101% (inactive) | 99.2% (inactive) | 9.61% (inactive) | 89.6 | 99.2 | -8.03% (inactive) | -2.22% (inactive)
36 | Cc1cc(C)c2c(N)c(C(=O)c3ccccc3)oc2n1 | 80.2% (inactive) | 90.4% (inactive) | -1.71% (inactive) | 92.1 | 90.4 | -7.6% (inactive) | 2.22% (inactive)
37 | Cc1noc(NS(=O)(=O)c2ccc(NC(=O)CCC3CCCC3)cc2)c1C | 88.9% (inactive) | 94% (inactive) | 11.6% (inactive) | 82.4 | 94 | -4.03% (inactive) | -0.16% (inactive)
38 | CCc1cc(-c2[nH]ncc2-c2ccc3c(c2)OCO3)c(O)cc1O | 4.08% (active) | 23.3% (active) | -14.2% (inactive) | 37.5 | 23.3 | 4.94% (inactive) | 27.1% (inactive)
39 | COc1cccc(OC)c1OCCCSc1nc(C)cc(=O)[nH]1 | 107% (inactive) | 91.1% (inactive) | -5.15% (inactive) | 96.2 | 91.1 | -4% (inactive) | -5.56% (inactive)
40 | Cc1ccccc1CN1CCN(CC(=O)NCc2ccco2)C1=O | 101% (inactive) | 83% (inactive) | -0.72% (inactive) | 83.7 | 83 | -1.17% (inactive) | 4.92% (inactive)
41 | Cc1nnc(NC2CCCCC2)[nH]c1=O | 87.5% (inactive) | 87.1% (inactive) | 6.85% (inactive) | 80.3 | 87.1 | -5.19% (inactive) | 3.02% (inactive)
42 | CCCCOc1ccc(C(=O)N2CCC(C)CC2)cc1 | 111% (inactive) | 104% (inactive) | 17.9% (inactive) | 85.7 | 104 | -3.2% (inactive) | 0.48% (inactive)
